Most compounds without a hit are left out; they make up all but 27% or so of the library.
CYP2C9 inh: inhibitors of human CYP2C9. CYP2C9 Supersomes, luciferin-H conversion, luminescence. inhibition, % at 5 µM. actives 20% (n = 96,000). AID 777;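 active = blocking of liver enzyme CYP2C9 beyond about 50% at 5 µM, limit read from the data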
CYP2C19 activ: activators of human cytochrome P450 2C19; P33261; recombinant CYP2C19, luciferin-H EGE luminescence; stronger effect = higher value; 0 = fully inhibited enzyme, 1 = untreated enzyme; activation factor at 5 µM; 96,000 tested, under 10 active;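 active = activation factor of at least 2 at 5 µM in the primary screen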
CYP2C19 inhib: inhibitors of human CYP2C19 | P33261 | CYP2C19 Supersomes, luciferin-H EGE luminescence, 30 min | inhibition, % at 5 µM | actives 21% (n = 96,000);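 active = CYP2C19 inhibition above a set limit at 5 µM in the primary screen, cut at about 50% in these data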
Cav32 inh: human Cav3.2 channel inhibition, primary screen; O95180; Cav3.2-expressing cells, Fluo-4 calcium fluorescence FDSS; stronger effect = lower value; B-score at 10 µM; actives 4% (n = 100,000); AID 449739;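 active = single-dose well whose peak fluorescence ratio is a statistical outlier from its plate by either plate-standardised score or position-corrected B-score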
Rev-RRE block: disrupts HIV-1 Rev binding to RRE RNA. P05866. Rev peptide-RRE RNA binding, FRET. inhibition, % at 8 µM. actives 0.79% (n = 97,000). AID 704;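 active = inhibition above the screen-wide mean plus 3 SD, cut at about 35% in these data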
Target sequence (P05866 whole entry, looked up): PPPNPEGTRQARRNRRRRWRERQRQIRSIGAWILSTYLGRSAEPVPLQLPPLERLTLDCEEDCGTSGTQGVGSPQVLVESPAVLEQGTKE
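Assay system: Rev peptide and RRE RNA, both fluorescently labelled; times: 5 min preincubation and 15 min binding, 25 °C; detection: FRET, ex 480 nm, em 540 and 671 nm; read-out basis: % inhibition from 671/540 nm acceptor-to-donor ratio, scaled between controls; benchmarks: DMSO low control, neomycin B high control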
CYP2C9 act: activators of human CYP2C9. actives 1.4% (n = 96,000). activation factor at 5 µM. P11712. recombinant CYP2C9, luciferin-H conversion, luminescence; stronger effect = higher value; factor 1 = untreated enzyme, 0 = blocked. AID 1024;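 active = activation factor of 2 or more for CYP2C9 at a 5 µM dose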
A number is an active result.

How did Cn1c(-c2ccc(Br)o2)nc2ccccc21 do in these assays?
CYP2C9 inh: inactive; CYP2C19 activ: inactive; CYP2C19 inhib: 74.8; Rev-RRE block: inactive; CYP2C9 act: inactive

What do the screens show for `Cc1cccc(OC(=O)c2ccc3nccnc3c2)c1`?
CYP2C9 inh: 54; CYP2C19 activ: inactive; CYP2C19 inhib: inactive; Cav32 inh: inactive; Rev-RRE block: inactive; CYP2C9 act: inactive

What do the screens show for `O=C(COc1ccc(S(=O)(=O)N2CCOCC2)cc1)Nc1ccc(Cl)c(C(F)(F)F)c1`?
CYP2C9 inh: 53.1; CYP2C19 activ: inactive; CYP2C19 inhib: inactive; Cav32 inh: -5.46; Rev-RRE block: inactive; CYP2C9 act: inactive

What do the screens show for `CCOC(=O)N1CCN(C(=O)C(c2ccccc2)c2ccccc2)CC1`?
CYP2C9 inh: inactive; CYP2C19 activ: inactive; CYP2C19 inhib: inactive; Cav32 inh: inactive; Rev-RRE block: inactive; CYP2C9 act: inactive

What do the screens show for `CCOc1ccc(S(=O)(=O)n2nc(C)cc2C)c2ccccc12`?
CYP2C9 inh: inactive; CYP2C19 activ: inactive; CYP2C19 inhib: inactive; Cav32 inh: inactive; CYP2C9 act: inactive

What do the screens show for `COC(=O)C1=C(C(=O)OC)[C@@H]2Nc3ccccc3[C@@]23C[C@@H](C(=O)OC)N(C(=O)c2cccs2)C3=N1`?
Cav32 inh: inactive

What do the screens show for `Cc1nc(N2CCN(c3ccccc3)CC2)nc2c1C(=O)CC(c1ccccc1)C2` (configuration not stated)?
CYP2C9 inh: 83; CYP2C19 activ: inactive; CYP2C19 inhib: inactive; Cav32 inh: inactive; Rev-RRE block: inactive; CYP2C9 act: inactive

What do the screens show for `CCC(C)n1cnc2c(c1=O)c1nc3ccccc3nc1n2Cc1ccccc1OC` (configuration not stated)?
CYP2C9 inh: 69; CYP2C19 activ: inactive; CYP2C19 inhib: inactive; Cav32 inh: inactive; Rev-RRE block: inactive; CYP2C9 act: inactive

What do the screens show for `O=C(COC(=O)CSCC(=O)N1CCCCC1)NCc1ccc(F)cc1`?
CYP2C9 inh: inactive; CYP2C19 activ: inactive; CYP2C19 inhib: 50.8; Cav32 inh: inactive; Rev-RRE block: inactive; CYP2C9 act: inactive

Results for COc1ccccc1N/C(=N/S(=O)(=O)c1ccc(Cl)cc1)c1ccccc1 ?
CYP2C9 inh: inactive; CYP2C19 activ: inactive; CYP2C19 inhib: 73; Cav32 inh: inactive; Rev-RRE block: inactive; CYP2C9 act: inactive

How did COc1ccccc1NC(=O)CN1CCN(CC(=O)Nc2cc(NC(C)=O)ccc2OC)CC1 do in these assays?
CYP2C9 inh: inactive; CYP2C19 activ: inactive; CYP2C19 inhib: inactive; Cav32 inh: inactive; Rev-RRE block: inactive; CYP2C9 act: inactive

How did C=CCN1C(c2ccccc2)=CS/C1=C(\C#N)c1nnc2n1CCCCC2 do in these assays?
CYP2C9 inh: inactive; CYP2C19 activ: inactive; CYP2C19 inhib: 83; Cav32 inh: inactive; CYP2C9 act: inactive

Results for O=C(O)CCCCCNC(=O)CCn1cnc2ccccc2c1=O ?
CYP2C9 inh: inactive; CYP2C19 activ: inactive; CYP2C19 inhib: inactive; Cav32 inh: inactive; Rev-RRE block: inactive; CYP2C9 act: inactive

How did COc1ccc(Nc2ncc3c(n2)CC(c2ccccc2)CC3=O)cc1 (configuration not stated) do in these assays?
CYP2C9 inh: inactive; CYP2C19 activ: inactive; CYP2C19 inhib: inactive; Cav32 inh: inactive; CYP2C9 act: inactive

How did COCc1nnc(SCC(=O)Nc2cccc(Cl)c2C)n1-c1ccccc1 do in these assays?
CYP2C9 inh: inactive; CYP2C19 activ: inactive; CYP2C19 inhib: 84.0; Cav32 inh: inactive; Rev-RRE block: inactive; CYP2C9 act: inactive

How did O=C(O)C1CCC(=O)N1Cc1ccccc1Cl (configuration not stated) do in these assays?
CYP2C9 inh: inactive; CYP2C19 activ: inactive; CYP2C19 inhib: inactive; Cav32 inh: inactive; CYP2C9 act: inactive

What do the screens show for `Oc1ccc(-c2nnc(SCC3CCCCC3)o2)cc1`?
CYP2C9 inh: inactive; CYP2C19 activ: inactive; CYP2C19 inhib: inactive; Cav32 inh: inactive; Rev-RRE block: inactive; CYP2C9 act: 2.1

Assay outcomes as filed in PubChem.
